MEKK2 WT-MEK5: modulators of MEK5 binding to wildtype MEKK2, primary screen, biochemical, multiplex bead flow cytometry, Alexa488-MEK5; Alexa488-MEK5 binding to MEKK2 WT; actives lie on both sides; binding response (% of control), % at 10 µM; 1.1% of 290,000 active; in the data active = binding response below about 67% or above about 130%
MEKK3 PB1 HTS: modulators of MEKK3-MEK5 PB1 binding, primary screen, biochemical, wildtype MEKK3, multiplex bead flow cytometry, Alexa488-MEK5. Mitogen-activated protein kinase kinase kinase 3 (Homo sapiens), Q99759. bead-based flow cytometry, Alexa488-MEK5 binding to MEKK3; actives lie on both sides; 0 = blocked by unlabeled MEK5, 100 = vehicle. binding response (% of control), % at 10 µM. 1.4% of 290,000 active. AID 1529, 2009;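 active = binding response more than 3 SD above or below the average of its plate-row segment, actives on both sides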;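 also: Alexa488 bead fluorescence after subtracting the streptavidin-only scavenger bead signal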
MEKK2 mut-MEK5: MEK5 binding signal on mutant MEKK2 PB1, primary screen, biochemical, multiplex bead flow cytometry, Alexa488-MEK5. Alexa488-MEK5 binding to MEKK2 mutant. percent response, % at 10 µM. 0.35% of 290,000 active. AID 1530, 2009; in the data active = percent response above about 24%, passing the limit was not always enough
UBC13 polyUb: UBC13 polyubiquitin chain formation inhibitors, primary screen, biochemical, TR-FRET, uHTS; AID 485273, 2010; inhibition, % at 20 µM; Ubiquitin-conjugating enzyme E2 N (Homo sapiens), P61088; 0.47% of 330,000 active; in the data active = inhibition above about 45%, passing the limit was not always enough
UCH37 DUB inh: inhibitors of human UCH37 deubiquitinase, primary screen, biochemical, Ub-AMC cleavage, fluorescence; 0.33% of 330,000 active; purified proteasome/UCH37; inhibition, % (no concentration beside the values); AID 588478, 2011; Ubiquitin carboxyl-terminal hydrolase isozyme L5 (Homo sapiens), Q9Y5K5;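 active = mean inhibition over replicate wells above about 20%, limit read from the data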;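 also: 0% = compound-free wells with enzyme and 100% = wells lacking proteasome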
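System: Proteasome-associated human UCH37 deubiquitinase; Input: 0.15 nM proteasome in added enzyme buffer; Also added: Ub-AMC substrate from 1 µM stock; Incubation: 30 min compound-proteasome preincubation then 25 min substrate reaction, room temperature; Detection: fluorescence, ex 355 nm, em 460 nm; Read-out: % inhibition of Ub-AMC cleavage fluorescence; Benchmarks: no-proteasome and no-compound wells.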
Apaf1 inhib: inhibitors of human Apaf-1 apoptosome, primary screen, biochemical, DEVD-Rh110 fluorescence, uHTS. 0.71% of 330,000 active. reconstituted apoptosome caspase-3 activity. inhibition, % at 20 µM; active = inhibition of at least 40% at 20 µM;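 also: plate controls were DMSO wells for no effect and DEVD-CHO caspase inhibitor wells for full effect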
Target sequence (O14727 whole entry, looked up): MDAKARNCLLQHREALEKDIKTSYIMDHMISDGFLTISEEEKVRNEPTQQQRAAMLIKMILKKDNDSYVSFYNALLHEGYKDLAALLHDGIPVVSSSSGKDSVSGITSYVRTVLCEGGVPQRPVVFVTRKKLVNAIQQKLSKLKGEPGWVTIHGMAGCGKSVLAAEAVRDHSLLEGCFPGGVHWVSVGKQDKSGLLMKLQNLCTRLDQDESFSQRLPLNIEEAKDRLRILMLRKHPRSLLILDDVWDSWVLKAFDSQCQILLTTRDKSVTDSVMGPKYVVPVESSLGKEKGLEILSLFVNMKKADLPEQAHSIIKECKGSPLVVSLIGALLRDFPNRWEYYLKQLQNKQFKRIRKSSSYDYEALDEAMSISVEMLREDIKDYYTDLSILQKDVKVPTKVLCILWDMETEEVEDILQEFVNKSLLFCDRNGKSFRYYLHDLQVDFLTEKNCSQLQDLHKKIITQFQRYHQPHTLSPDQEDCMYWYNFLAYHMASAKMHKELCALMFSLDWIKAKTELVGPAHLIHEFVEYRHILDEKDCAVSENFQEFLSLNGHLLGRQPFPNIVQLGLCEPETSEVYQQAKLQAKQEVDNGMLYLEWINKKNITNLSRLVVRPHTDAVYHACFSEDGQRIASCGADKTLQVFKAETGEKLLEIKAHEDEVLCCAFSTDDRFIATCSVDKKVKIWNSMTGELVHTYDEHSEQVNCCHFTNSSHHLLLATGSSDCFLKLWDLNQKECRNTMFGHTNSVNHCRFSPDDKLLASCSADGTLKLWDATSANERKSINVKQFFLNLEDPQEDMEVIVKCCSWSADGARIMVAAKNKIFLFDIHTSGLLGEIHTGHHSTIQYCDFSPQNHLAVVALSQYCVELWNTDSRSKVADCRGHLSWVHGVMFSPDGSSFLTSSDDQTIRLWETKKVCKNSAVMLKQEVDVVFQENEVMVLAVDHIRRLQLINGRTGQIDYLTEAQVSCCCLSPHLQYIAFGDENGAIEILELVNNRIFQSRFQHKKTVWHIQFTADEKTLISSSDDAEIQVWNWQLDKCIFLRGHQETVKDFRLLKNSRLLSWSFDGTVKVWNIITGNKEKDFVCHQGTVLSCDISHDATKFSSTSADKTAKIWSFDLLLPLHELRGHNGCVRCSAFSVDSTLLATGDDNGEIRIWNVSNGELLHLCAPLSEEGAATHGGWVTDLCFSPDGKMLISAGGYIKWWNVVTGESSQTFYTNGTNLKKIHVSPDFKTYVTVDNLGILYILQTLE
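detection = Rh110 fluorescence intensity | test system = biochemical Apaf-1 apoptosome reconstitution | also added = cytochrome c and DEVD-Rh110 substrate | schedule = 30 min plus 50 min, RT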
MEKK2wt confirm: modulators of MEK5 binding to wildtype MEKK2, confirmation, biochemical, single concentration, multiplex bead flow cytometry. Alexa488-MEK5 binding to MEKK2 WT; actives lie on both sides. binding response (% of control), % at 10 µM. shares compounds with MEKK3 PB1 HTS. AID 1892, 2009. 2.4% of 5,900 active; in the data active = binding response below about 16% or above about 210%; inactive = in between
MEKK2mut confirm: mutant MEKK2 PB1-MEK5 binding signal retest – biochemical, single concentration, multiplex bead flow cytometry, confirmation; 2% of 5,900 active; Alexa488-MEK5 binding to MEKK2 mutant; shares compounds with MEKK3 PB1 HTS; AID 1893, 2009; percent response, % at 10 µM; in the data active = percent response mostly above about 71%, no sharp cut-off; inactive = mostly below about 38%;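 also: higher means compound restores mutant binding toward wildtype level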
MEKK3 confirm: MEKK3 wild-type PB1 binding to MEK5, inhibitors, confirmation, biochemical, bead multiplex flow cytometry, single concentration, wildtype; shares compounds with MEKK3 PB1 HTS; Alexa488-MEK5 binding to MEKK3; stronger effect = lower value; binding response (% of control), % at 10 µM; 1.8% of 5,900 active;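 active = binding response below 72% of control, or above a set upper limit, though filed actives all read lower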;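 also: 100% = DMSO only wells and 0% = binding blocked by excess unlabeled MEK5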
* hit, by the source's call; ? = inconclusive; nt = no result given; [ ] = remark or other dose. An excerpt weighted towards active compounds, which were near 3% of everything screened.

SMILES	MEKK2 WT-MEK5	MEKK3 PB1 HTS	MEKK2 mut-MEK5	UBC13 polyUb	UCH37 DUB inh	Apaf1 inhib	MEKK2wt confirm	MEKK2mut confirm	MEKK3 confirm
CCOC(=O)CNC(=O)Nc1nnc(-c2ccc(OCC)cc2)o1	56	48*[inhibitor]	-11	2	-3	-5	97	-1	100
COc1ccc(N(CC(=O)NCc2ccc(F)cc2)C(=O)CCC(=O)Nc2ccccn2)cc1	102	104	0	2	6	8	nt	nt	nt
O=C1/C(=C/c2cccs2)N=C(c2cccs2)N1Nc1ccccc1	57*[inhibitor]	88	-16	-13	3	10	78	-8	103
C=C(C)Cn1c(SCC)nc2ccccc2c1=O	106	103	4	1	5	8	nt	nt	nt
CCOc1ccc(=O)n(-c2ccccc2)n1	102	113	3	-2	4	-7	nt	nt	nt
CC(C)CC1CCCCC1OC(=O)CN1CCCCC1 (stereo not given)	91	97	-12	-5	5	-1	nt	nt	nt
Cc1ccc(OCCC(=O)Nc2ccc(F)c(Cl)c2)cc1	223*	117	31	-4	2	2	103	14	102
Cc1nn(CC(=O)NCc2ccccc2)c(=O)c2cccn12	108	104	7	1	3	1	nt	nt	nt
COc1ccc(N=C2S/C(=C\c3cccs3)C(=O)N2CC(C)C)cc1	90	82*[inhibitor]	-7	-3	1	3	103	-1	107
O=S1(=O)CCN2C(c3ccco3)=CSC2=N1	100	95	7	-3	2	-3	nt	nt	nt
Cc1c(Cl)cccc1NC(=S)N(C)CCC#N	105	113	-2	0	-2	-1	nt	nt	nt
COc1ccc2c(C)cc(SCC#N)nc2c1	58*[inhibitor]	102	38*	6	-3	-12	101	-8	103
O=C(NCc1ccc(Cl)cc1)C(=O)NCC(c1ccco1)N1CCOCC1 (stereo not given)	107	102	12	17	2	4	nt	nt	nt
Cc1ccc(NC(=O)CNC2CCCCC2)cc1Cl	99	96	2	9	5	5	nt	nt	nt
COc1cccc2sc3ccc(C#CC4(N)CCCCC4)cc3c(=O)c12	136*	103	14	?	-4	33	145	22	108
COc1cc(CNCc2cccs2)ccc1OCc1cccs1	-1.0*[inhibitor]	2.0*[inhibitor]	-27	16	2	-6	122	12	102
CCCCn1c(-c2ccco2)nc2oc3ccccc3c(=O)c2c1=O	91	96	-3	-2	8	-3	nt	nt	nt
CCO[C@H]1OC(C(=O)NCc2nc3ccccc3[nH]2)=C[C@@H](c2ccccc2)[C@@H]1CCCO	72	73	2	6	1	7	nt	nt	nt
Cc1ccc(N)cc1CN1CCCC1=O	100	101	6	7	1	-7	nt	nt	nt
CCOc1ccc(C(=O)Nc2ccccc2C#N)cc1[N+](=O)[O-]	92	98	-2	3	1	-5	nt	nt	nt
COc1ccc(NC(=O)C2CCN(S(=O)(=O)c3c(C)noc3C)CC2)cc1	101	100	2	-7	1	11	nt	nt	nt
Cc1ccc(C(=O)NCC(=O)OC(C)C(=O)Nc2ccc(N(C)C)cc2)cc1C (stereo not given)	132	141*	8	1	2	5	102	0	104
O=C(Nc1ccc(N2CCOCC2)cc1)c1ccc(Cl)cc1N1CCCC1=O	nt	nt	nt	16	3	-3	nt	nt	nt
COc1ccc(CCNC(=S)Nc2ccc(C(C)C)cc2)cc1	115	134*	25	4	2	15	101	-4	96
COc1ccc(CN(C(=O)c2ccc3c(c2)OCCO3)C(C(=O)NC2CCCCC2)c2ccc3ncccc3c2)cc1 (stereo not given)	106	106	7	-4	1	25	nt	nt	nt
SMILES	MEKK2 WT-MEK5	MEKK3 PB1 HTS	MEKK2 mut-MEK5	UBC13 polyUb	UCH37 DUB inh	Apaf1 inhib	MEKK2wt confirm	MEKK2mut confirm	MEKK3 confirm
CN1CCN(/N=C/c2ccc(N(c3ccccc3)c3ccccc3)cc2)CC1	153*	106	16	20	nt	22	151	34	98
O=c1[nH]c(Nc2ccc3c(c2)OCCO3)nnc1Cc1ccc(Cl)cc1	106	129*	3	-3	2	23	94	-8	97
COc1ccc(/C=C2\Sc3ccc(C(=O)N4CCc5ccccc5C4)cc3N(C)C2=O)cc1	102	130*	0	4	nt	11	94	-7	93
Cc1ccc(-c2nc(C#N)c(NCc3cccc4c3OCO4)o2)cc1	80	70*[inhibitor]	-17	8	-30	-6	94	-6	100
CCN(CC)S(=O)(=O)c1ccc(C)c(NC(=O)Cn2cnc3cc([N+](=O)[O-])ccc3c2=O)c1	70	69*[inhibitor]	-15	-14	-3	5	96	-2	96
CCOC(=O)Cc1csc(NC(=O)COc2ccc(N(C)S(=O)(=O)c3ccc(C)cc3)cc2)n1	116	128*	9	8	5	15	104	3	107
CCc1ccc2nc(-c3cccc(C)c3)nc(SCC(=O)NCC3CCCO3)c2c1 (stereo not given)	88	99	-2	-6	8	-9	nt	nt	nt
Cc1cc(C(=O)COC(=O)CNS(=O)(=O)c2ccc3ccccc3c2)c(C)n1-c1ccccc1	102	164*	0	4	4	14	99	1	107
O=C(CCC(=O)CCN1CCCCC1)CCN1CCCCC1	175*	102	32	16	1	14	136	14	97
OCCNCc1ccc(OCc2ccc(Cl)cc2Cl)cc1	138*	101	27	20	1	6	124	6	98
